Laboratory results: ChEMBL document CHEMBL4033712, “Synthesis and biological evaluation of new C-12(α/β)-(N-) sulfamoyl-phenylamino-14-deoxy-andrographolide derivatives as potent anti-cancer agents” (Bioorg Med Chem Lett, 2017)

Key:
Assay type in all cases: functional
[1] = tested on: CCRF-CEM; test: Growth inhibition of human CCRF-CEM cells incubated for 48 hrs by sulforhodamine B assay
Method in brief: (§1)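 NCI-60 five-dose screen at 0.01, 0.1, 1, 10 and 100 µM, 48 h incubation, sulforhodamine B end point. GI50 (50% decrease in net growth), TGI (total growth inhibition) and LC50 (net 50% loss of initial cells) taken from log concentration versus % growth inhibition curves.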

[2] = tested on: HL-60(TB); test: Growth inhibition of human HL-60(TB) cells incubated for 48 hrs by sulforhodamine B assay; conditions: HL-60, 48 h
Method in brief: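 NCI-60 five-dose screen at 0.01, 0.1, 1, 10 and 100 µM for 48 h, sulforhodamine B read-out. GI50 taken from log concentration versus % growth inhibition curves as the concentration giving 50% decrease in net cell growth.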

[3] = tested on: K562; test: Growth inhibition of human K562 cells incubated for 48 hrs by sulforhodamine B assay; conditions: K562, 48 h; method in brief: as §1
[4] = tested on: MOLT-4; test: Growth inhibition of human MOLT4 cells incubated for 48 hrs by sulforhodamine B assay; conditions: MOLT-4, 48 h; method in brief: as §1
[5] = tested on: EKVX; test: Growth inhibition of human EKVX cells incubated for 48 hrs by sulforhodamine B assay; method in brief: as §1
[6] = tested on: HOP-62; test: Growth inhibition of human HOP62 cells incubated for 48 hrs by sulforhodamine B assay; conditions: HOP-62, 48 h; method in brief: as §1
[7] = tested on: NCI-H23; test: Growth inhibition of human NCI-H23 cells incubated for 48 hrs by sulforhodamine B assay; conditions: NCI-H23, 48 h; method in brief: as §1
[8] = tested on: COLO 205; test: Growth inhibition of human COLO205 cells incubated for 48 hrs by sulforhodamine B assay; conditions: COLO 205, 48 h; method in brief: as §1
[9] = tested on: HT-29; test: Growth inhibition of human HT-29 cells incubated for 48 hrs by sulforhodamine B assay; conditions: HT-29, 48 h; method in brief: as §1
[10] = tested on: KM12; test: Growth inhibition of human KM12 cells incubated for 48 hrs by sulforhodamine B assay; conditions: KM12, 48 h; method in brief: as §1
[11] = tested on: SW-620; test: Growth inhibition of human SW620 cells incubated for 48 hrs by sulforhodamine B assay; conditions: SW-620, 48 h
Method in brief: (§2)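 NCI 60 human tumour cell line panel, five-dose study at 0.01, 0.1, 1, 10 and 100 µM, 48 h incubation. Sulforhodamine B protein-binding dye end point. GI50 (50% decrease in net cell growth), TGI (total growth inhibition) and LC50 (net 50% loss of initial cells) read from log concentration versus % growth inhibition curves.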

[12] = tested on: SF-268; test: Growth inhibition of human SF268 cells incubated for 48 hrs by sulforhodamine B assay; conditions: SF-268, 48 h; method in brief: as §2
[13] = tested on: SF-539; test: Growth inhibition of human SF539 cells incubated for 48 hrs by sulforhodamine B assay; conditions: SF-539, 48 h; method in brief: as §2
[14] = tested on: SNB-75; test: Growth inhibition of human SNB75 cells incubated for 48 hrs by sulforhodamine B assay; conditions: SNB-75, 48 h; method in brief: as §2
[15] = tested on: M14; test: Growth inhibition of human M14 cells incubated for 48 hrs by sulforhodamine B assay; conditions: M14, 48 h; method in brief: as §1
[16] = tested on: MDA-MB-435; test: Growth inhibition of human MDA-MB-435 cells incubated for 48 hrs by sulforhodamine B assay; conditions: MDA-MB-435, 48 h; method in brief: as §1
[17] = tested on: SK-MEL-5; test: Growth inhibition of human SK-MEL-5 cells incubated for 48 hrs by sulforhodamine B assay; conditions: SK-MEL-5, 48 h; method in brief: as §2
[18] = tested on: UACC-62; test: Growth inhibition of human UACC62 cells incubated for 48 hrs by sulforhodamine B assay; conditions: UACC-62, 48 h; method in brief: as §2
[19] = tested on: OVCAR-3; test: Growth inhibition of human OVCAR3 cells incubated for 48 hrs by sulforhodamine B assay; conditions: OVCAR-3, 48 h; method in brief: as §1
[20] = tested on: OVCAR-5; test: Growth inhibition of human OVCAR5 cells incubated for 48 hrs by sulforhodamine B assay; conditions: OVCAR-5, 48 h; method in brief: as §1
[21] = tested on: 786-0; test: Growth inhibition of human 786-0 cells incubated for 48 hrs by sulforhodamine B assay; conditions: 786-0, 48 h; method in brief: as §1
[22] = tested on: ACHN; test: Growth inhibition of human ACHN cells incubated for 48 hrs by sulforhodamine B assay; method in brief: as §1
[23] = tested on: CAKI-1; test: Growth inhibition of human Caki1 cells incubated for 48 hrs by sulforhodamine B assay; conditions: CAKI-1, 48 h; method in brief: as §1
[24] = tested on: RXF 393; test: Growth inhibition of human RXF393 cells incubated for 48 hrs by sulforhodamine B assay; conditions: RXF 393, 48 h; method in brief: as §2
[25] = tested on: UO-31; test: Growth inhibition of human UO31 cells incubated for 48 hrs by sulforhodamine B assay; conditions: UO-31, 48 h; method in brief: as §2
[26] = tested on: PC-3; test: Growth inhibition of human PC3 cells incubated for 48 hrs by sulforhodamine B assay; conditions: PC-3, 48 h; method in brief: as §1
[27] = tested on: MCF7; test: Growth inhibition of human MCF7 cells incubated for 48 hrs by sulforhodamine B assay; conditions: MCF7, 48 h; method in brief: as §1
[28] = tested on: HOP-92; test: Anticancer activity against human HOP92 cells assessed as cell growth at 10 uM after 48 hrs by sulforhodamine B assay relative to control; conditions: HOP-92, 48 h, read-out: Activity
Method in brief: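 Single-dose NCI-60 panel screen: compound added at 10 µM and the culture incubated 48 h. The end point was read by protein staining with sulforhodamine B. The value is percent growth of treated cells relative to untreated control cells, reported as a mean graph across the panel.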

[29] = read-out: LC50 (the source's name)

C=C1CC[C@@H]2[C@](C)(COC(C)=O)[C@H](OC(C)=O)CC[C@@]2(C)[C@H]1CC(Nc1ccc(S(=O)(=O)Nc2ncccn2)cc1)C1=CCOC1=O (stereo partly specified)
GI50 [1]: 0.73 µM
TGI [1]: 3.41 µM
CC50 [1, 29]: > 100 µM
GI50 [2]: 1.3 µM
TGI [2]: 3.64 µM
CC50 [2, 29]: > 100 µM
GI50 [3]: 1.73 µM
TGI [3]: 11.7 µM
CC50 [3, 29]: > 100 µM
GI50 [4]: 2.27 µM
TGI [4]: 8.37 µM
CC50 [4, 29]: > 100 µM
GI50 [5]: 8.18 µM
TGI [5]: 20.6 µM
CC50 [5, 29]: 45.6 µM
GI50 [6]: 3.02 µM
TGI [6]: 6.44 µM
CC50 [6, 29]: 21.5 µM
GI50 [7]: 2.11 µM
TGI [7]: 5.38 µM
CC50 [7, 29]: 26.7 µM
GI50 [8]: 1.78 µM
TGI [8]: 3.8 µM
CC50 [8, 29]: 8.11 µM
GI50 [9]: 1.03 µM
TGI [9]: 2.79 µM
GI50 [10]: 2.33 µM
TGI [10]: 5.54 µM
CC50 [10, 29]: 17.8 µM
GI50 [11]: 0.86 µM
TGI [11]: 2.25 µM
CC50 [11, 29]: 5.36 µM
GI50 [12]: 1.93 µM
TGI [12]: 4.16 µM
CC50 [12, 29]: 8.97 µM
GI50 [13]: 1.5 µM
TGI [13]: 2.94 µM
CC50 [13, 29]: 5.78 µM
GI50 [14]: 1.27 µM
TGI [14]: 3.23 µM
CC50 [14, 29]: 8.2 µM
GI50 [15]: 1.44 µM
TGI [15]: 3.98 µM
CC50 [15, 29]: 15.9 µM
GI50 [16]: 1.58 µM
TGI [16]: 3.77 µM
CC50 [16, 29]: 9.04 µM
GI50 [17]: 1.9 µM
TGI [17]: 3.85 µM
CC50 [17, 29]: 7.81 µM
GI50 [18]: 1.11 µM
TGI [18]: 2.56 µM
CC50 [18, 29]: 5.91 µM
GI50 [19]: 1.21 µM
TGI [19]: 2.54 µM
CC50 [19, 29]: 5.31 µM
GI50 [20]: 1.98 µM
LC50 (concentration causing net 50% loss of initial cells) [20]: 7.47 µM
TGI [20]: 3.85 µM
GI50 [21]: 1.77 µM
LC50 (concentration giving net 50% loss of initial cells) [21]: 6.51 µM
TGI [21]: 3.39 µM
GI50 [22]: 1.72 µM
TGI [22]: 3.27 µM
CC50 [22, 29]: 6.2 µM
GI50 [23]: 1.74 µM
TGI [23]: 4.04 µM
CC50 [23, 29]: 9.39 µM
GI50 [24]: 1.95 µM
TGI [24]: 3.58 µM
CC50 [24, 29]: 6.6 µM
GI50 [25]: 1.51 µM
LC50 (concentration giving net 50% loss of initial cells) [25]: 5.85 µM
TGI [25]: 2.97 µM
GI50 [26]: 2.11 µM
TGI [26]: 5.07 µM
CC50 [26, 29]: 17.5 µM
GI50 [27]: 1.07 µM
TGI [27]: 4.54 µM
CC50 [27, 29]: > 100 µM
growth at 10 µM [28]: 56.3%
